Data reported in ChEMBL document CHEMBL3352189 (J Med Chem, 2014).
Converted amounts (≈) assume the structure as drawn.

Key:
Mus musculus [1] = assay: Toxicity in Venezuelan equine encephalitis virus TC83 infected C3H/HeN mouse assessed as induction of lethargy at 40 mg/kg/day, ip BID for 4 days; assay type: organism-based; design: route intraperitoneal; conditions: in vivo, 96 h
Mus musculus [2] = assay: Toxicity in Venezuelan equine encephalitis virus TC83 infected C3H/HeN mouse assessed as induction of hunched posture at 5 mg/kg/day, ip BID for 4 days; assay type: organism-based; design: route intraperitoneal; conditions: in vivo, 96 h
[3] = biological target: Adenosine receptor A2a (Homo sapiens) (UniProt P29274); assay: Displacement of [3H]CGS-21680 from human adenosine A2A receptor at 10 uM
[4] = biological target: Beta-1 adrenergic receptor (Homo sapiens) (UniProt P08588); assay: Displacement of [125I]cyanopindolol from human adrenergic beta1 receptor at 10 uM
[5] = biological target: Beta-2 adrenergic receptor (Homo sapiens) (UniProt P07550); assay: Displacement of [3H]CGP-12177 from human adrenergic beta2 receptor at 10 uM
Chain of Beta-2 adrenergic receptor (Homo sapiens) (P07550 whole entry, looked up): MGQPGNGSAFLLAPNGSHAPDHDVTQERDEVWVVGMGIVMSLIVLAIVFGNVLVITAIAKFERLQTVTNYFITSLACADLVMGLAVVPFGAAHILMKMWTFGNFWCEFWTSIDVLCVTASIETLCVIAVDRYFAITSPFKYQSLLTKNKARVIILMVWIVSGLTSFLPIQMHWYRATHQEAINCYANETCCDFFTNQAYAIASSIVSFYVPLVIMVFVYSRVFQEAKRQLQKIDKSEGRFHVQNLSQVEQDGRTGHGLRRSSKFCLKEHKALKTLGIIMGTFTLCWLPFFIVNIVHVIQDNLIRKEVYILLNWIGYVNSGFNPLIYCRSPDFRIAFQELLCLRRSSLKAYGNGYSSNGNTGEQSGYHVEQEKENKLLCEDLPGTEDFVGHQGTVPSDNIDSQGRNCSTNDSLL

[6] = biological target: L-type calcium channel, benzothiazepine site (Rattus norvegicus, UniProt P22002+P27732+Q02485); assay: Displacement of [3H]diltiazem from rat calcium channel L-Type benzothiazepine site at 10 uM; assay type: protein assay; conditions: probe [3H]diltiazem
[7] = biological target: L-type calcium channel, dihydropyridine site (Rattus norvegicus, UniProt P22002+P27732+Q02485); assay: Displacement of [3H]nitrendipine from rat calcium channel L-Type dihydropyridine site at 10 uM; assay type: protein assay; conditions: probe [3H]nitrendipine
[8] = biological target: D(4) dopamine receptor (Homo sapiens) (UniProt P21917); assay: Displacement of [3H]spiperone from human dopamine D4.2 receptor at 10 uM
Chain of D(4) dopamine receptor (Homo sapiens) (P21917 whole entry): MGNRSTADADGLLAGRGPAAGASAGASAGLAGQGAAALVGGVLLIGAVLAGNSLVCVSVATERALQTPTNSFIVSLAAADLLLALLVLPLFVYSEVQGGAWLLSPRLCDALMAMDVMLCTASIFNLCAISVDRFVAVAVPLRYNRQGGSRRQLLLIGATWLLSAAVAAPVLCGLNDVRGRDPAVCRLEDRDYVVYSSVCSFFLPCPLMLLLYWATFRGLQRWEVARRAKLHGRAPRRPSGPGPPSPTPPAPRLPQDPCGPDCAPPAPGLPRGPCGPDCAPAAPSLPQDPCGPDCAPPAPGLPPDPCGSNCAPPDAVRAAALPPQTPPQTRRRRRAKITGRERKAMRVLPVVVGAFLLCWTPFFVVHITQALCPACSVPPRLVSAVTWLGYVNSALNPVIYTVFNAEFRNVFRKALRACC

[9] = biological target: Endothelin-1 receptor (Homo sapiens) (UniProt P25101); assay: Displacement of [125I]endothelin-1 from human ETA receptor at 10 uM
[10] = biological target: Endothelin receptor type B (Homo sapiens) (UniProt P24530); assay: Displacement of [125I]endothelin-1 from human ETB receptor at 10 uM
[11] = biological target: Glutamate NMDA receptor (Rattus norvegicus) (UniProt P35439+Q00959+Q00960+Q00961+Q62645+Q8VHN2+Q9R1M7); assay: Displacement of [3H]TCP from rat NMDA receptor phencyclidine binding site binding site at 10 uM; assay type: protein-complex assay
[12] = biological target: Histamine H2 receptor (Homo sapiens) (UniProt P25021); assay: Displacement of [125I]aminopotentidine from human histamine H2 receptor at 10 uM
Chain of Histamine H2 receptor (Homo sapiens) (P25021 whole entry): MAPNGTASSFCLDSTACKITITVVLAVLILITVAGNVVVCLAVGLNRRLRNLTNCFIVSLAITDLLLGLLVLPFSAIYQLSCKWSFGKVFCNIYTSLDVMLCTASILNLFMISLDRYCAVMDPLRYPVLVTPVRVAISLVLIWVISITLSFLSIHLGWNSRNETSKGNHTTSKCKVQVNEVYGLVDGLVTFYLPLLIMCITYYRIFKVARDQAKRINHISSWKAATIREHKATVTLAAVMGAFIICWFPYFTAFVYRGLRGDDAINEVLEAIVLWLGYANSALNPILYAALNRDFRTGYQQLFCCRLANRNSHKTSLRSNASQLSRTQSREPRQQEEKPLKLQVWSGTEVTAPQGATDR

[13] = biological target: Histamine H2 receptor (Homo sapiens) (UniProt P25021); assay: Displacement of [3H]N-alpha-Methylhistamine from human histamine H3 receptor at 10 uM
Rattus norvegicus [14] = organism: Rattus norvegicus; assay: Displacement of [3H]idazoxan from rat Imidazole receptor 2 at 10 uM
Mus musculus [15] = organism: Mus musculus; assay: Displacement of [125I]interleukin-1beta from mouse IL1 receptor at 10 uM
[16] = biological target: Melatonin-related receptor (Homo sapiens) (UniProt Q13585); assay: Displacement of [125I]2-Iodomelatonin from human MT1 receptor at 10 uM
Chain of Melatonin-related receptor (Homo sapiens) (Q13585 whole entry): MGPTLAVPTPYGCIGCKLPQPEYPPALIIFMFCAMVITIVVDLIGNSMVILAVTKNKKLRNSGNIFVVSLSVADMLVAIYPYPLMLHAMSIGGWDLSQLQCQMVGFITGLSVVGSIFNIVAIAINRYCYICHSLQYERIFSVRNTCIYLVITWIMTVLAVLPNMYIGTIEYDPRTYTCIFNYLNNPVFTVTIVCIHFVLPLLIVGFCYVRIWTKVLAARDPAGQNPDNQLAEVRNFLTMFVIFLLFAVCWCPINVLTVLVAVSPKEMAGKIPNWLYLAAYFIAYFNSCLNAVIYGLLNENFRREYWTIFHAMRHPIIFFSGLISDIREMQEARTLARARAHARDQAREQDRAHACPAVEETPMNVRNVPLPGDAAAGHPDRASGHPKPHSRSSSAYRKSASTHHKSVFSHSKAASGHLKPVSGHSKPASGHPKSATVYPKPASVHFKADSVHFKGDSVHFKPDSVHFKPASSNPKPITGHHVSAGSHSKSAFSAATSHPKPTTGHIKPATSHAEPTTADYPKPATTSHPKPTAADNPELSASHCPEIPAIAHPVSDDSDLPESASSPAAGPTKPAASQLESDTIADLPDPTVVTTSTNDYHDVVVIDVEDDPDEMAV

[17] = biological target: Muscarinic acetylcholine receptor M1 (Homo sapiens) (UniProt P11229); assay: Displacement of [3H]N-Methylscopolamine from human muscarinic M1 receptor at 10 uM
Chain of Muscarinic acetylcholine receptor M1 (Homo sapiens) (P11229 whole entry): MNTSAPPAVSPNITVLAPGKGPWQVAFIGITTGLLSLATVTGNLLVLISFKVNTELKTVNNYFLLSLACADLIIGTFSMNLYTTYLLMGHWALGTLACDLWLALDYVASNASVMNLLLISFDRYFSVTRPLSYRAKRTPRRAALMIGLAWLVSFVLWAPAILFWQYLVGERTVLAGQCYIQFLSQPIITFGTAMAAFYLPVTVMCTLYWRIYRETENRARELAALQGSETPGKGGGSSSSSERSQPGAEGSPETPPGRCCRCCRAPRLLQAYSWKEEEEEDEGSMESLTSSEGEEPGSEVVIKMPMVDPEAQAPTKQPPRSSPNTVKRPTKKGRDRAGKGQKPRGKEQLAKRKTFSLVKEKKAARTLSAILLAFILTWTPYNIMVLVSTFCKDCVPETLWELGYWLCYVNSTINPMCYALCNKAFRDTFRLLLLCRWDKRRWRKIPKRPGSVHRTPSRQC

[18] = biological target: Muscarinic acetylcholine receptor M2 (Homo sapiens) (UniProt P08172); assay: Displacement of [3H]N-Methylscopolamine from human muscarinic M2 receptor at 10 uM
Chain of Muscarinic acetylcholine receptor M2 (Homo sapiens) (P08172 whole entry): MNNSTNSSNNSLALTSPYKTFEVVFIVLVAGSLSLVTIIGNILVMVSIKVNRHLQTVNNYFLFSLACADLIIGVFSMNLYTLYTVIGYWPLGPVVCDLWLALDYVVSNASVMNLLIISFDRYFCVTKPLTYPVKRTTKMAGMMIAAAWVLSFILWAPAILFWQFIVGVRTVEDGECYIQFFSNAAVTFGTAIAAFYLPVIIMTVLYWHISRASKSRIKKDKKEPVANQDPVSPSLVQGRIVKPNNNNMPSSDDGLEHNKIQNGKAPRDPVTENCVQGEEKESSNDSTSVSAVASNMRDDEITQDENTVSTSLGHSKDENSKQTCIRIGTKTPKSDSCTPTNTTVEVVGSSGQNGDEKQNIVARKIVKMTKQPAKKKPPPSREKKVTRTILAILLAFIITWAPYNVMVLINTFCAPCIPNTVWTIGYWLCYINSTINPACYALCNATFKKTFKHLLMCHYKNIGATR

[19] = biological target: Neuronal acetylcholine receptor (Rattus norvegicus) (UniProt P04757+P09483+P12389+P12390+P12392+P43144+Q9JLB5+P12391+P43143+P20420+Q05941); assay: Displacement of [125I]epibatidine from human nAchR at 10 uM; assay type: protein-complex assay
[20] = biological target: Delta-type opioid receptor (Homo sapiens) (UniProt P41143); assay: Displacement of [3H]naltrindole from human delta1 opiate receptor at 10 uM
Chain of Delta-type opioid receptor (Homo sapiens) (P41143 whole entry): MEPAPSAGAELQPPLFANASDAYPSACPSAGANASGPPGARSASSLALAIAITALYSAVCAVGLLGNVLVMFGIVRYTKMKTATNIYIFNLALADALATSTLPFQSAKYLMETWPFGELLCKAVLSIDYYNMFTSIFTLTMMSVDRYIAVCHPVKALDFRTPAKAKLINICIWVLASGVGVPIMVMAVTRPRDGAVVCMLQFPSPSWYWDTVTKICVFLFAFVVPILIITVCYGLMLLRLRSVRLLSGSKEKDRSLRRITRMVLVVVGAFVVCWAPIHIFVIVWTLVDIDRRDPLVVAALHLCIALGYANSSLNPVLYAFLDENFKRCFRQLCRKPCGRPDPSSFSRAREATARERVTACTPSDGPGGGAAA

[21] = biological target: Mu-type opioid receptor (Homo sapiens) (UniProt P35372); assay: Displacement of [3H]diprenorphine from human mu opiate receptor at 10 uM
Chain of Mu-type opioid receptor (Homo sapiens) (P35372 whole entry): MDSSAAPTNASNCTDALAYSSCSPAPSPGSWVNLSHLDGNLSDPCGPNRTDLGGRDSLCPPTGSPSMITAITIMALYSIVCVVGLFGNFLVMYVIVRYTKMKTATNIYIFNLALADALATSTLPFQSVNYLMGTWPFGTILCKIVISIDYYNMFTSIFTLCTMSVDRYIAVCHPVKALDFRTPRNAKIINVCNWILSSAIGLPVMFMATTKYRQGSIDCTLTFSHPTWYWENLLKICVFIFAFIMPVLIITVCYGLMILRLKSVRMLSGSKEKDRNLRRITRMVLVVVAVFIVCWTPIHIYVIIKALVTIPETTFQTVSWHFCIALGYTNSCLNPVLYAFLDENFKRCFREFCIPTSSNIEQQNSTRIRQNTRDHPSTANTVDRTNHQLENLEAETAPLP

Mus musculus [22] = organism: Mus musculus; assay: Displacement of [3H]PDBu from mouse phorbol ester receptor at 10 uM
Oryctolagus cuniculus = organism: Oryctolagus cuniculus; assay: Displacement of [3H]alpha,beta-methylene-ATP from rabbit P2X channel at 10 uM
Rattus norvegicus [23] = organism: Rattus norvegicus; assay: Displacement of [35S]ATP-alphaS from rat P2Y channel at 10 uM
[24] = biological target: Sigma non-opioid intracellular receptor 1 (Homo sapiens) (UniProt Q99720); assay: Displacement of [3H]haloperidol from human sigma1 receptor at 10 uM
Chain of Sigma non-opioid intracellular receptor 1 (Homo sapiens) (Q99720 whole entry): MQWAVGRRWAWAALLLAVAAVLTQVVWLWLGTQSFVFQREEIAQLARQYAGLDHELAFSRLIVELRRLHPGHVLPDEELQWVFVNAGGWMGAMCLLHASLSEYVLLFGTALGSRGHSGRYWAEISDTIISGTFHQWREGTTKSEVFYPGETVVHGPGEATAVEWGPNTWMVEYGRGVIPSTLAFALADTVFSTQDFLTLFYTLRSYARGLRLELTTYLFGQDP

[25] = biological target: Sodium-dependent dopamine transporter (Homo sapiens) (UniProt Q01959); assay: Displacement of [125I]RTI-55 from human DAT at 10 uM
Chain of Sodium-dependent dopamine transporter (Homo sapiens) (Q01959 whole entry): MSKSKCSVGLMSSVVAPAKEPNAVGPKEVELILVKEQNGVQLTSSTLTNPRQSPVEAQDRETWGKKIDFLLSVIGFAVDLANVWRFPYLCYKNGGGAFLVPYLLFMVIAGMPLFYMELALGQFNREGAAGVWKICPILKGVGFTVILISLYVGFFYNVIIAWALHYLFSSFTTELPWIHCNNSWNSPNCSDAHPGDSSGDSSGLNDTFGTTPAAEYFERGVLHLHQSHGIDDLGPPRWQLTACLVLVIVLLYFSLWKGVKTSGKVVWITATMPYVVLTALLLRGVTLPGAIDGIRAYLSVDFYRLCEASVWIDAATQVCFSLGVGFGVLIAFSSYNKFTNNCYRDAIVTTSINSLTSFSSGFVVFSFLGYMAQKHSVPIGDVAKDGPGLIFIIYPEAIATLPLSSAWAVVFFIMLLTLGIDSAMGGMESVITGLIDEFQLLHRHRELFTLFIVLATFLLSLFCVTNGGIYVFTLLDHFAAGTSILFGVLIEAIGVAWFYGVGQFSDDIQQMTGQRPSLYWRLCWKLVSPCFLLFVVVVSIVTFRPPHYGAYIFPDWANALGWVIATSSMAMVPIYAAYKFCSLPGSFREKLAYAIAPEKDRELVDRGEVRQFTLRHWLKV

Rattus norvegicus [26] = organism: Rattus norvegicus; assay: Displacement of [3H]GABA from rat GABA transporter at 10 uM
[27] = biological target: Sodium-dependent noradrenaline transporter (Homo sapiens) (UniProt P23975); assay: Displacement of [125I]RTI-55 from human NET at 10 uM
Chain of Sodium-dependent noradrenaline transporter (Homo sapiens) (P23975 whole entry): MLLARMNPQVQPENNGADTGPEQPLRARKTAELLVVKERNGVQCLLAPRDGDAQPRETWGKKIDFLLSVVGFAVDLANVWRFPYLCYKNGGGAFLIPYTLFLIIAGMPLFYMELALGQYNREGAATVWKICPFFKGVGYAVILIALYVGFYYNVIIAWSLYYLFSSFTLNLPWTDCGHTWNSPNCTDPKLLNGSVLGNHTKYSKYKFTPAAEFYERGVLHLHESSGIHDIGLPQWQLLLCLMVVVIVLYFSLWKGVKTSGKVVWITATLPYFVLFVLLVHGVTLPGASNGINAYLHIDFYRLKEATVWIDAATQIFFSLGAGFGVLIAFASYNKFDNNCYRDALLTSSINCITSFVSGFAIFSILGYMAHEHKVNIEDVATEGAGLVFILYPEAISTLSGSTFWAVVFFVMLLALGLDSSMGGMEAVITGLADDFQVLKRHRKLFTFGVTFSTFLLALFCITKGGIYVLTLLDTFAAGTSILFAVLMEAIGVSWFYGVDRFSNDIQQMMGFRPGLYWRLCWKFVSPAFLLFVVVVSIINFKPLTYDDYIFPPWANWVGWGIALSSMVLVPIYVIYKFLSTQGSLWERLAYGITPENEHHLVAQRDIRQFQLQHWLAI

[28] = tested on: Venezuelan equine encephalitis virus; assay: Antiviral activity against Venezuelan equine encephalitis virus TrD infected in Vero 76 cells assessed as reduction in virus-induced cytopathic effect after 2 days by Celltiter-Glo reagent based assay; assay type: functional, organism-based; conditions: Vero 76, 48 h
[29] = Aqueous solubility in PBS buffer; assay type: physicochemical
Summary of the method: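 Solubility measured in 1× PBS at pH 7.4.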

[30] = Protein binding in human plasma at 10 uM; assay type: ADME, cell-free; conditions: read-out: PPB (converted)
Liver = assay: Stability in mouse liver microsomes as parent compound remaining; assay type: ADME
Summary of the method: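 Mouse hepatic microsomes incubated for 1 h; reported as % parent remaining.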

[31] = Hepatotoxicity in human Fa2N-4 cells; assay type: toxicity, cell-based; conditions: read-out: LD50 (the source's name)
CYP3A4 = CYP3A4 (Homo sapiens, UniProt P08684); assay: Inhibition of human CYP3A4 at 10 uM; assay type: ADME
Summary of the method: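 Human CYP inhibition run with reference inhibitors as controls: α-naphthoflavone for CYP1A2 and ketoconazole for CYP3A4.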

[32] = Plasma concentration in C57BL/6 mouse at 1 mg/kg, ip administered as single dose measured after 120 mins by LC/MS analysis based RACE assay; assay type: ADME, organism-based; design: dose 1 mg/kg, route intraperitoneal
Summary of the method: (§1)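 Single intraperitoneal dose of 1, 5 or 10 mg/kg given to C57BL/6 mice, 3 mice per dose and time point, with a vehicle-control cohort. Plasma was sampled at 20 and 120 min post-dose and drug level measured by LC/MS. Each time point averaged two injections (<20% difference); values are means ± standard deviation in μM.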

[33] = Plasma concentration in C57BL/6 mouse at 10 mg/kg, ip administered as single dose measured after 120 mins by LC/MS analysis based RACE assay; assay type: ADME, organism-based; design: dose 10 mg/kg, route intraperitoneal; summary of the method: as §1

CN1CCN(C)/C(=N/c2ccc([N+](=O)[O-])cc2C(=O)Nc2ccccc2)C1
Activity (Mus musculus [1]): Non-toxic
Activity (Mus musculus [2]): Non-toxic
inhibition [3]: 17%
inhibition [4]: 3.56%
inhibition [5]: 6.39%
inhibition at 10 µM [6]: 7.06%
inhibition at 10 µM [7]: 4.51%
inhibition [8]: 11.2%
inhibition [9]: 7.78%
inhibition [10]: 8.32%
inhibition [11]: 9.28%
inhibition [12]: 20.4%
inhibition [13]: 15.8%
inhibition (Rattus norvegicus [14]): 14.4%
inhibition (Mus musculus [15]): 3.11%
inhibition [16]: 18%
inhibition [17]: 0.73%
inhibition [18]: 2.1%
inhibition [19]: 10.8%
inhibition [20]: -2.18%
inhibition [21]: 25.4%
inhibition (Mus musculus [22]): 0%
inhibition (Oryctolagus cuniculus): 14.2%
inhibition (Rattus norvegicus [23]): 6.41%
inhibition [24]: 6.54%
inhibition [25]: 10.8%
inhibition (Rattus norvegicus [26]): 0.42%
inhibition [27]: 91.1%
EC50 [28]: 40 nM
solubility [29]: 40.4 µg/mL (≈ 110 µM)
fraction unbound at 10 µM [30]: 0.23
Stability (Liver): 42.9%
CC50 [31]: > 250000 nM
inhibition at 10 µM (CYP3A4): 18%
concentration at 2 h [32]: 23 nM
concentration at 2 h [33]: 490 nM
